Results pooled from the literature.
Each line is one published result; the experiments were not run side by side.
SLC6A2: Sodium-dependent noradrenaline transporter (SLC6A2, Homo sapiens, UniProt P23975)
FPR1: fMet-Leu-Phe receptor (FPR1, Homo sapiens, UniProt P21462)
CES2: Cocaine esterase (CES2, Homo sapiens, UniProt O00748)
Oprk1: Kappa-type opioid receptor (Oprk1, Mus musculus, UniProt P33534)

| Structure (SMILES) | target | effect on | mode | method | notes | measurement | value |
| --- | --- | --- | --- | --- | --- | --- | --- |
| CC(=O)N[C@@H](C)c1cc(Cl)ccc1C1CCN(C(=O)[C@@H]2CN(C(C)(C)C)C[C@H]2c2ccc(F)cc2F)CC1 | Melanocortin receptor 4 (MC4R, Homo sapiens, UniProt P32245) | cAMP | agonist | – | – | EC50 | 0.0078 µM |
| CNC(=O)[C@@]12C[C@@H]1[C@@H](n1cnc3c(NCc4cccc(Cl)c4)nc(C#Cc4ccc(Cl)s4)nc31)[C@H](O)[C@@H]2O | SLC6A2 | ligand displacement | – | radioligand | – | Ki | 2.3 µM |
| N#Cc1ccc(C[C@@H](Nc2c(Nc3ccc(Br)cc3)c(=O)c2=O)C(=O)N2CCc3ccccc32)cc1 | FPR1 | calcium signal | agonist | – | – | EC50 | 32.8 µM |
| CCOC(=O)[C@@]12C[C@@H]1[C@@H](n1ccc3c(NCCCCc4ccccc4)nc(C#Cc4ccccc4)nc31)[C@H](O)[C@@H]2O | SLC6A2 | ligand displacement | – | radioligand | – | Ki | 1.5 µM |
| COc1ccc(/C=C2\Cc3cc(OC)c(OC)cc3C2=O)cc1OC | CES2 | enzyme activity | inhibitor | fluorescence | with preincubation | IC50 | > 100 µM |
| CC(C)[C@@H](CN1CCc2ccccc2C1)NC(=O)c1cccc(-c2ccc(F)cc2)c1 | Oprk1 | ligand displacement | – | radioligand | – | Ki | 13 µM |
| CCn1c(=O)[nH]c2cc(C(=O)NC(c3ccc(F)cc3)c3cnn(C)c3)ccc2c1=O (centres unmarked) | WD repeat-containing protein 91 (Homo sapiens, UniProt A4D1P6) | binding | – | SPR | – | Kd | 3 µM |
| CCOC(=O)[C@@]12C[C@@H]1[C@@H](n1cnc3c(NCCCCCCc4ccccc4)nc(I)nc31)[C@H](O)[C@@H]2O | SLC6A2 | ligand displacement | – | radioligand | – | Ki | 5.4 µM |
| CC(=O)[C@H]1CC[C@H]2[C@@H]3CC=C4C[C@@H](O)CC[C@]4(C)[C@H]3CC[C@]12C | CES2 | enzyme activity | inhibitor | fluorescence | with preincubation | IC50 | > 100 µM |
| NCC(=O)O | ltaA (Aeromonas jandaei, UniProt O07051) | binding | – | absorbance | – | Kd | 11000 µM |
| CC(C)[C@H](CN1CCc2ccccc2C1)NC(=O)c1c(Cl)cncc1Cl | Oprk1 | ligand displacement | – | radioligand | – | Ki | 12.5 µM |
| OC[C@@]12C[C@@H]1[C@@H](n1cnc3c(NCCCCCCc4ccccc4)nc(I)nc31)[C@H](O)[C@@H]2O | SLC6A2 | ligand displacement | – | radioligand | – | Ki | 1.4 µM |
| O=C1NC(=O)C(c2ccccc2)(c2ccccc2)N1 | CES2 | enzyme activity | inhibitor | fluorescence | with preincubation | IC50 | > 100 µM |
| N#Cc1ccc(C[C@H](Nc2nnc(-c3cccc(F)c3)o2)C(=O)N2CCc3ccccc32)cc1 | FPR1 | calcium signal | agonist | – | – | EC50 | 30.2 µM |
| O=c1c(O[C@@H]2O[C@H](CO)[C@H](O)[C@H](O)[C@H]2O)c(-c2ccc(O)c(O)c2)oc2cc(O)cc(O)c12 | srtA (Staphylococcus aureus, UniProt Q2FV99) | binding | – | SPR | – | Kd | 19.5 µM |
| CNC(=O)[C@@]12C[C@@H]1[C@@H](n1cnc3c(Nc4ccccc4)nc(C#Cc4ccc(Cl)s4)nc31)[C@H](O)[C@@H]2O | SLC6A2 | ligand displacement | – | radioligand | – | Ki | 2.5 µM |
| COc1cc2c(cc1OC)C(=O)/C(=C/C1CCCCC1)C2 | CES2 | enzyme activity | inhibitor | fluorescence | with preincubation | IC50 | 2.42 µM |
| OC[C@@]12C[C@@H]1[C@@H](n1cnc3c(N[C@@H](C4CCC4)C4CC4)nc(C#Cc4ccc(Cl)s4)nc31)[C@H](O)[C@@H]2O | SLC6A2 | ligand displacement | – | radioligand | – | Ki | 1.8 µM |
| O=C(CCNC(=O)CNC(=O)CC(c1ccccc1)(c1ccccc1)c1ccccc1)NC[C@H]1CCCN(Cc2ccc(F)cc2)C1 | Muscarinic acetylcholine receptor M5 (CHRM5, Homo sapiens, UniProt P08912) | ligand displacement | – | radioligand | cell membranes | IC50 | 19.4 µM |
| CC(C)[C@H](CN1CCc2ccccc2C1)NC(=O)c1ccc([N+](=O)[O-])s1 | Oprk1 | ligand displacement | – | radioligand | – | Ki | 9.3 µM |
| COc1cc2c(cc1OC)C(=O)/C(=C/C1CCCC1)C2 | CES2 | enzyme activity | inhibitor | fluorescence | with preincubation | IC50 | 6.31 µM |
| CCOC(=O)[C@@]12C[C@@H]1[C@@H](n1ccc3c(NCCCCCc4ccccc4)nc(C#Cc4ccccc4)nc31)[C@H](O)[C@@H]2O | SLC6A2 | ligand displacement | – | radioligand | – | Ki | 0.47 µM |
| Cc1cccc(-c2nnc(N[C@@H](Cc3ccc(C#N)cc3)C(=O)N3CCc4ccccc43)o2)c1 | FPR1 | calcium signal | agonist | – | – | EC50 | 19.4 µM |
| COc1cc(Nc2c(C#N)cnc3cc(OCCCN4CCN(C)CC4)c(OC)cc23)c(Cl)cc1Cl | CES2 | enzyme activity | inhibitor | fluorescence | with preincubation | IC50 | 22 µM |
| CC(C)[C@@H](CN1CCc2ccccc2C1)NC(=O)c1cccc(-c2cccc(C#N)c2)c1 | Oprk1 | ligand displacement | – | radioligand | – | Ki | 2.14 µM |
| COc1cc2c(cc1OC)C(=O)/C(=C/c1ccc3ccccc3c1)C2 | CES2 | enzyme activity | inhibitor | fluorescence | with preincubation | IC50 | 10.4 µM |
| CCCCC[C@H](O)/C=C/[C@H]1C(=O)C[C@H](O)[C@@H]1C/C=C\CCCC(=O)O | Prostaglandin D2 receptor (PTGDR, Homo sapiens, UniProt Q13258) | G protein activation | agonist | BRET | – | EC50 | 0.00646 µM |
| COc1cc2c(cc1OC)C(=O)/C(=C/c1ccccc1N1CCCC1)C2 | CES2 | enzyme activity | inhibitor | fluorescence | with preincubation | IC50 | 0.72 µM |
| CCOC(=O)[C@@]12C[C@@H]1[C@@H](n1cnc3c(NC4CC4)nc(C#Cc4ccc(Cl)s4)nc31)[C@H](O)[C@@H]2O | SLC6A2 | ligand displacement | – | radioligand | – | Ki | 3.7 µM |
